Series [1] is described as follows: Colloidal aggregation in fed state simulated intestinal fluid by dynamic light scattering-based beads autocorrelation assay in presence of 1% DMSO. In kind it is physicochemical. Conditions: simulated gi fluid. Put shortly: (§1)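 FeSSIF samples examined by DLS (826.6 nm laser, 90° detector, room temperature), comparing autocorrelation curves with blank FeSSIF. The micelle background was checked with 200 nm calibration beads diluted in FeSSIF. Drug samples were made by diluting DMSO stocks into filtered FeSSIF (15 mM taurocholate, 3.75 mM lecithin).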

Series [2] can be described thus: Colloidal aggregation in fed state simulated intestinal fluid assessed as colloid radius at 20 uM by dynamic light scattering assay in presence of 1% DMSO. In kind it is physicochemical. Conditions: simulated gi fluid. The essentials: (§2)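 Concentrated DMSO stocks diluted into filtered FeSSIF: blank FeSSIF plus 15 mM sodium taurocholate and 3.75 mM lecithin, dissolved at 37 °C. Final DMSO 1% unless otherwise noted. Particle size by dynamic light scattering at 826.6 nm, detector at 90°, 100% laser power. Values are averages of three or more independent measurements at room temperature.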

Series [3] in a line: Colloidal aggregation in fed state simulated intestinal fluid assessed as colloid radius at 150 uM by dynamic light scattering assay in presence of 0.75% DMSO. The format is physicochemical. Conditions: simulated gi fluid. Put shortly:
as §2

A short description of series [4]: Colloidal aggregation in phosphate buffer at 100 uM by transmission electron microscopy in presence of 0.2% DMSO. In kind it is physicochemical. The essentials:
(§3)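 Drug DMSO stocks diluted into 50 mM phosphate buffer. Samples adsorbed ~30 s onto glow-discharged formvar/carbon-coated copper grids and negatively stained with 2% ammonium molybdate. Imaged by transmission electron microscopy at 80 kV, standard magnification 25 000.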

Series [5] can be described thus: Colloidal aggregation in fed state simulated intestinal fluid at 200 uM by transmission electron microscopy in presence of 1% DMSO. In kind it is physicochemical. Particulars: simulated gi fluid. Put shortly: (§4)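 Drug DMSO stocks diluted into FeSSIF. Samples adsorbed ~30 s onto glow-discharged formvar/carbon-coated copper grids and negatively stained with 2% ammonium molybdate. Viewed by transmission electron microscopy at 80 kV, standard magnification 25 000, calibrated with catalase crystals and ferritin.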

A short description of series [6]: Colloidal aggregation in fed state simulated intestinal fluid by dynamic light scattering assay in presence of 0.75% DMSO. The format is physicochemical. Conditions: simulated gi fluid. Put shortly:
as §2

Series [7] has as its target T1, Cruzipain (Trypanosoma cruzi, UniProt P25779). Kind of series: Inhibition of Trypanosoma cruzi cruzaine preincubated for 5 mins before substrate addition by fluorescence assay in presence of 0.01% Triton X-100.
A short description of series [8]: Colloidal aggregation in fed state simulated intestinal fluid assessed as colloid radius at 2.5 uM by dynamic light scattering assay in presence of 1% DMSO. The format is physicochemical. Conditions: simulated gi fluid. Put shortly: as §2
The target of series [9] is T1, Cruzipain. Kind of series: Inhibition of Trypanosoma cruzi cruzaine preincubated for 5 mins before substrate addition by fluorescence assay in absence of Triton X-100.
Series [10] in a line: Colloidal aggregation in fed state simulated intestinal fluid assessed as colloid radius at 10 uM by dynamic light scattering assay in presence of 1% DMSO. Conditions: simulated gi fluid.
Series [11] is described as follows: Colloidal aggregation in fed state simulated intestinal fluid assessed as colloid radius at 50 uM by dynamic light scattering assay in presence of 1% DMSO. In kind it is physicochemical. Conditions: simulated gi fluid. The essentials: as §2
A short description of series [12]: Colloidal aggregation in fed state simulated intestinal fluid at 600 uM by dynamic light scattering-based beads autocorrelation assay in presence of 6% DMSO. The format is physicochemical. Conditions: simulated gi fluid. Put shortly: as §1
The nature of series [13]: Colloidal aggregation in fed state simulated intestinal fluid assessed as colloid radius at 600 uM by dynamic light scattering assay in presence of 6% DMSO. Particulars: simulated gi fluid.
Series [14] in a line: Colloidal aggregation in fed state simulated intestinal fluid by dynamic light scattering assay in presence of 6% DMSO. In kind it is physicochemical. Particulars: simulated gi fluid. The essentials: as §2
Series [15] in a line: Binding affinity to beta-lactamase AmpC at 200 uM after 30 mins by SDS-PAGE. Put shortly: (§5)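 Cosedimentation in FeSSIF, with and without 2 μg AmpC β-lactamase added per sample. Samples centrifuged at 16000g for 30 min at room temperature. Supernatant removed completely; pellets resuspended in DMSO plus 50 mM KPi pH 7.0 and run on SDS-PAGE. Protein detected by silver staining. Drug-only pellets included as background controls.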

Series [16] is described as follows: Colloidal aggregation in phosphate buffer at 50 uM by transmission electron microscopy in presence of 0.5% DMSO. The format is physicochemical. The essentials:
as §3

A short description of series [17]: Aggregation-based binding affinity to beta-lactamase AmpC at 200 uM in fed state simulated intestinal fluid after 30 mins by silver staining in presence of 2% DMSO. The essentials: as §5
The nature of series [18]: Colloidal aggregation in fed state simulated intestinal fluid assessed as percent of drug in fraction after centrifugation by UV-visible spectrophotometry in presence of 3% DMSO. Conditions: simulated gi fluid.
The nature of series [19]: Colloidal aggregation in fed state simulated intestinal fluid at 100 uM by transmission electron microscopy in presence of 1% DMSO. Conditions: simulated gi fluid. In kind it is physicochemical. The essentials:
as §4

A short description of series [20]: Colloidal aggregation in fed state simulated intestinal fluid assessed as colloid radius at 500 uM by dynamic light scattering assay in presence of 1% DMSO. The format is physicochemical. Particulars: simulated gi fluid. The essentials: as §2
A short description of series [21]: Colloidal aggregation in fed state simulated intestinal fluid assessed as colloid radius at 20 uM by dynamic light scattering assay in presence of 0.2% DMSO. The format is physicochemical. Conditions: simulated gi fluid. The essentials: as §2
A short description of series [22]: Colloidal aggregation in fed state simulated intestinal fluid assessed as colloid radius at 5 uM by dynamic light scattering assay in presence of 1% DMSO. In kind it is physicochemical. Particulars: simulated gi fluid. The essentials:
as §2

Series [23] can be described thus: Colloidal aggregation in fed state simulated intestinal fluid by dynamic light scattering assay in presence of 0.2% DMSO. In kind it is physicochemical. Conditions: simulated gi fluid. Put shortly:
as §2

Structures are written as SMILES. Counter-ions that a name gives are not always drawn. Activity calls are given as the source filed them. The rule behind the calls is not given here.

T1 sequence (P25779 whole entry): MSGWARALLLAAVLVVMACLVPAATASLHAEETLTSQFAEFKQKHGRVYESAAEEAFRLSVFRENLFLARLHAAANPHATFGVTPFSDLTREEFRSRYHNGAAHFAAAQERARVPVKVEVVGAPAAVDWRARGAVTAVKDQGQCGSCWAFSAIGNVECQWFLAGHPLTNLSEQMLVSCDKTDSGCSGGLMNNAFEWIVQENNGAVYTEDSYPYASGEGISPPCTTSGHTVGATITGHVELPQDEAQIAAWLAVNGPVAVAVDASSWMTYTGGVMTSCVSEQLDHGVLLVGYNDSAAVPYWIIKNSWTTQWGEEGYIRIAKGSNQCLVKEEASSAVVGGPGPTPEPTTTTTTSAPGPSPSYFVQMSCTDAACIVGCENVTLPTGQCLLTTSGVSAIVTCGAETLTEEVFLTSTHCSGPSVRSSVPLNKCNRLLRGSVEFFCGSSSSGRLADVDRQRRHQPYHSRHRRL

`CN(C)c1ccc2nc3ccc(N(C)C)cc3[s+]c2c1.[Cl-]` [METHYLENE BLUE ANHYDROUS]: the Activity result is “Active” in [1]; 95.9 nm in [2]; 52.6 nm in series [3]; “Active” in series [4]; “Active” in series [5]; 150 µM in series [6].

As to `COC(=O)C1=C(C)NC(C)=C(C(=O)OCCN2CCN(C(c3ccccc3)c3ccccc3)CC2)C1c1cccc([N+](=O)[O-])c1` (stereo not given) [MANIDIPINE 6300], the half-inhibitory concentration (IC50) at Cruzipain [7] is above 100 µM; on Cruzipain [9] it was 6 µM. Also, the Activity in [8] is listed as 125.6 nm.

Consider `Cc1c(O)cccc1C(=O)N[C@@H](CSc1ccccc1)[C@H](O)CN1C[C@H]2CCCC[C@H]2C[C@H]1C(=O)NC(C)(C)C`, for which the values for the half-maximal inhibitory concentration (IC50) at Cruzipain [7] and at Cruzipain [9] were above 300 µM and 144 µM, respectively. Besides, in series [2], the Activity is recorded as 690.7 nm.

For `Cc1c(C)c2c(c(C)c1OC(=O)c1cccnc1)CC[C@@](C)(CCC[C@H](C)CCC[C@H](C)CCCC(C)C)O2` (racemic), the IC50 was above 400 µM at Cruzipain [7] and 98 µM against Cruzipain [9]. For the same molecule, the Activity result in [1] is given as “Active”; in series [10], 104.1 nm; in series [11] it was 55.7 nm.

For `CC(C)/N=c1\cc2n(-c3ccc(Cl)cc3)c3ccccc3nc-2cc1Nc1ccc(Cl)cc1` [CLOFAZIMINE], the Activity entry in series [12] is “Active”; in series [13], 103.7 nm; in series [14], 600 µM; in [10], 356.1 nm. The half-maximal inhibitory concentration (IC50) on Cruzipain [7] amounted to 40 µM; on Cruzipain [9] it was 6 µM.

On to `CCC(C)n1ncn(-c2ccc(N3CCN(c4ccc(OCC5COC(Cn6cncn6)(c6ccc(Cl)cc6Cl)O5)cc4)CC3)cc2)c1=O` (stereo not given) [ITRACONAZOLE], for which, in series [15], the result was inactive. The figures for the 50% inhibitory concentration (IC50) on Cruzipain [7] and against Cruzipain [9] were above 200 µM and 3 µM, respectively. Further, the Activity result in series [1] is on record as “Active”; in [16], “Active”; in series [2], 64.5 nm; in [8], 138.1 nm; in series [19] it was “Active”. The outcome in series [17] was Active. The “Percent of drug in fraction” value in [18] is given as 6.9%.

For the molecule `CN(C)CCCN1c2ccccc2Sc2ccc(Cl)cc21.Cl` [CHLORPROMAZINE HYDROCHLORIDE], in series [20], the Activity is recorded as 29.2 nm.

For `O=C(c1ccc(OCCN2CCCCC2)cc1)c1c(-c2ccc(O)cc2)sc2cc(O)ccc12` [RALOXIFENE], the half-maximal inhibitory concentration (IC50) on Cruzipain [7] turned out to be 128 µM; against Cruzipain [9] it was 33 µM. In [2], the Activity is 192.2 nm.

As for `CCCCc1oc2ccccc2c1C(=O)c1cc(I)c(OCCN(CC)CC)c(I)c1` [AMIODARONE HYDROCHLORIDE], the figures for the IC50 on Cruzipain [7] and at Cruzipain [9] were 206 µM and 4 µM, respectively.

As to `CC(C)=CCC/C(C)=C/CC/C(C)=C/CC/C(C)=C/CC1=C(C)C(=O)c2ccccc2C1=O` [MENATETRENONE], the values for the IC50 on Cruzipain [7] and on Cruzipain [9] were above 200 µM and 18 µM, respectively. For the same molecule, the Activity in series [21] was 36.8 nm; in [1] it was “Active”; in [22], 72.5 nm; in [23], 20 µM.

Usually IC50 stands for the concentration that inhibits the measured activity by half.

The values above are taken from ChEMBL document CHEMBL1155470, “Colloid formation by drugs in simulated intestinal fluid” (J Med Chem, 2010).
